Calls of active or inactive are those of the source. No cut-off for these calls is given here.
Tests used:
[1] = Hepatotoxicity in 6 hrs post fertilized transgenic l-fabp:EGFP zebrafish embryo assessed as change in liver area index up to 40 uM up to 120 hrs post fertilization by fluorescence assay; assay type: toxicity, Danio rerio; details: in vivo
Procedure, shortened: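 Tg(l-fabp:EGFP) zebrafish embryos exposed from 6 hpf. At 120 hpf, liver area index (liver area/lateral body area) and liver fluorescence assessed by in vivo imaging.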

[2] = Drug uptake in C57Bl/6 mouse serum at 10 mg/kg/day, ip qd for 7 days measured on day 5 at 15 to 180 mins post dose by UHPLC/MS analysis; assay type: ADME, organism-based; details: in vivo, read-out: Drug uptake
[3] = Drug uptake in C57Bl/6 mouse serum at 10 mg/kg/day, ip qd for 7 days measured on day 7 at 5 to 240 mins post dose by UHPLC/MS analysis; assay type: ADME, organism-based; details: in vivo, read-out: Drug uptake
[4] = Half life in mouse liver microsomes; assay type: ADME, Microsome
Procedure, shortened: (§1)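 Substrate depletion with mouse or human liver microsomes, 1 h at 37 °C. Clearance (μL/min/mg) and half-life derived.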

[5] = Clearance in human liver microsomes after 1 hr; assay type: ADME, Microsome; details: read-out: CLH; procedure, shortened: as §1
[6] = Half life in human liver microsomes; assay type: ADME, Microsome; procedure, shortened: as §1
[7] = tested on: Vesicular stomatitis virus; assay: Antiviral activity against VSV expressing GFP infected in human HeLa cells assessed as inhibition of viral infection at 2 uM pre-incubated for 2 hrs followed by viral infection and measured after 6 hrs by cell mask deep red staining based assay; assay type: functional, organism-based
Procedure, shortened: (§2)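 HeLa cells pretreated 2 h with compound, then infected with rVSV-EBOV-GP-GFP (8 h) or VSV-GFP (6 h), and stained with Cell Mask Deep Red. Relative inhibition = 1 minus (% GFP-expressing cells normalised to mock). Mean ± SD of three replicates, representative of three independent experiments.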

[8] = Drug metabolism in C57Bl/6 mouse assessed as reduction metabolite formation at 20 mg/kg/day, ip qd for 7 days measured at 24 hrs post last dose by UHPLC/MS analysis; assay type: ADME, organism-based; details: in vivo
Procedure, shortened: (§3)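 Serum from two mice dosed 20 mg/kg/day i.p. taken 24 h after the last dose. Compound quantified by UHPLC/MS and screened for M+2, M+16, M-2 and M+32 products or combinations.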

HeLa = assay: Induction of lysosome suppression in human HeLa cells assessed as vesicular compartment expansion pretreated for 2 hrs by uranyl acetate staining based transmission electron microscopic method; assay type: functional, subcellular
Procedure, shortened: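 HeLa cells mock-treated or treated 2 h with compound, then left uninfected or infected with rVSV-EBOV-GP-GFP for 2 h or 6 h. Processed for transmission electron microscopy to examine vesicular compartments.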

[9] = Clearance in mouse liver microsomes after 1 hr; assay type: ADME, Microsome; details: read-out: CLH; procedure, shortened: as §1
[10] = Apparent permeability from apical to basolateral side in MDCK cells; assay type: ADME, cell-based, Canis lupus familiaris; details: dog
Procedure, shortened: (§4)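 Apparent permeability measured in MDCK cell monolayers, apical→basolateral and basolateral→apical directions, three biological replicates.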

Zaire ebolavirus [11] = assay: Antiviral activity against Ebolavirus Mayinga infected in Balb/c mouse assessed as protection against viral infection by measuring host survival at 10 mg/kg, ip administered 2 hrs prior to viral infection daily for 6 days and measured for 14 days relative to control; assay type: functional, 1976
[12] = Apparent permeability from basolateral to apical side in MDCK cells; assay type: ADME, cell-based, Canis lupus familiaris; details: dog; procedure, shortened: as §4
[13] = Drug metabolism in C57Bl/6 mouse assessed as bis-oxygenation metabolite formation at 20 mg/kg/day, ip qd for 7 days measured at 24 hrs post last dose by UHPLC/MS analysis; assay type: ADME, organism-based; details: in vivo; procedure, shortened: as §3
Cytochrome P450 2D6 = Cytochrome P450 2D6 (Homo sapiens, UniProt P10635); assay: Inhibition of CYP2D6 (unknown origin) using 3-(2-(N, N-Diethyl-N-methylamino)ethyl)-7-Methoxy-4-Methylcoumarin as substrate; assay type: ADME; details: read-out: INH
Chain of Cytochrome P450 2D6 (P10635 whole entry): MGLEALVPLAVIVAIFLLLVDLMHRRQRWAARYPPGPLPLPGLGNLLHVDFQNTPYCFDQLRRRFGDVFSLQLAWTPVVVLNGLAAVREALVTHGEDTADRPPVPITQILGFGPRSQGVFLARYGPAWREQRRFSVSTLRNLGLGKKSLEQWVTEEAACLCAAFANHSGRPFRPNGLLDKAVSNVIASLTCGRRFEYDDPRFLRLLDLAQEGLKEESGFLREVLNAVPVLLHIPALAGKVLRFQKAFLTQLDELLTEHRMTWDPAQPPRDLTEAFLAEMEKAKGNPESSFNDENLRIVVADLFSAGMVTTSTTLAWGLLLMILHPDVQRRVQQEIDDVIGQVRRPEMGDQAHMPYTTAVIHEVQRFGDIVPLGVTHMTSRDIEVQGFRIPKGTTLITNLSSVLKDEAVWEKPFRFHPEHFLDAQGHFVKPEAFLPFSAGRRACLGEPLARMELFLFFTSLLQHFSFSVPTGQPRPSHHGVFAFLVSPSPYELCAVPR
Procedure, shortened: (§5)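 CYP IC50 was taken from the net fluorescent signal after incubation at 37 °C for a set time with active cytochrome P450 enzyme and a fluorescent probe substrate.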

Cytochrome P450 3A4 [14] = biological target: T1, Cytochrome P450 3A4 (Homo sapiens, UniProt P08684); assay: Inhibition of CYP3A4 (unknown origin) using 7-benzyloxyquinoline as substrate; assay type: ADME; procedure, shortened: as §5
T1 sequence (P08684 whole entry): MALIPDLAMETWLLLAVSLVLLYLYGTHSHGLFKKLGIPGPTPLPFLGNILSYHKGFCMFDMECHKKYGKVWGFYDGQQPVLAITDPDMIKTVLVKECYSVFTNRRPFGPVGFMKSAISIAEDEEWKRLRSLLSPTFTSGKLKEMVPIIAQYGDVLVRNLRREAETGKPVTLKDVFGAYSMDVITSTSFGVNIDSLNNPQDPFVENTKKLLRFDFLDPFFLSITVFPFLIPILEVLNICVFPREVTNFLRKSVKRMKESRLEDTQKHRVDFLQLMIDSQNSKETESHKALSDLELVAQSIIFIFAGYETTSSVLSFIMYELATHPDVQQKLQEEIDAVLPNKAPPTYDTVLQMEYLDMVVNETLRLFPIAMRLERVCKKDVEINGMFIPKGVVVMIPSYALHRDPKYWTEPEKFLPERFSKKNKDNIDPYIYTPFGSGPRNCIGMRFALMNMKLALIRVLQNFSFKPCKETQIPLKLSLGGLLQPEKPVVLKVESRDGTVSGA

Cytochrome P450 2C19 = Cytochrome P450 2C19 (Homo sapiens, UniProt P33261); assay: Inhibition of CYP2C19 (unknown origin) using CEC as substrate; assay type: ADME; procedure, shortened: as §5
Chain of Cytochrome P450 2C19 (P33261 whole entry): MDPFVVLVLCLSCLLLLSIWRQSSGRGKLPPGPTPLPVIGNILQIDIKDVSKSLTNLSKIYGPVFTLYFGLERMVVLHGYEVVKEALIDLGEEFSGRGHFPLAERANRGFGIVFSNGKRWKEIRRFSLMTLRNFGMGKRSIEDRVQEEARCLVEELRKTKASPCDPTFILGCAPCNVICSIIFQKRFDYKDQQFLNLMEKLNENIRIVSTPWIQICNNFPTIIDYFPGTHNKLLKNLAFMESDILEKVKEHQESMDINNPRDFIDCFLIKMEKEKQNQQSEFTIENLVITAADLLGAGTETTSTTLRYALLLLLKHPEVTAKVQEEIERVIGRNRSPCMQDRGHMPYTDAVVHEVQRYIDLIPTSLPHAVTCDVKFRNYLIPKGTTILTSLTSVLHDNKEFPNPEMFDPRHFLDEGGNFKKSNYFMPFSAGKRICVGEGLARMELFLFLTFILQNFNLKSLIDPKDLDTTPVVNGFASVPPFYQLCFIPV

[15] = tested on: Vesicular stomatitis virus; assay: Antiviral activity against VSV expressing GFP infected in human HeLa cells assessed as inhibition of viral infection at 0.1 uM pre-incubated for 2 hrs followed by viral infection and measured after 6 hrs by cell mask deep red staining based assay; assay type: functional, organism-based; procedure, shortened: as §2
[16] = Stability in plasma (unknown origin) after 1 hr at 37 degC; assay type: ADME, cell-free; details: read-out: Stability
Procedure, shortened: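 Compound was incubated in plasma for 1 h at 37 °C, and the percent remaining was reported.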

Zaire ebolavirus [17] = assay: Antiviral activity against VSV pseudotyped Ebolavirus Mayinga expressing GFP infected in human HeLa cells assessed as inhibition of viral infection up to 50 uM pre-incubated for 2 hrs followed by viral infection and measured after 8 hrs by high content imaging analysis; assay type: functional, organism-based; details: 1976; procedure, shortened: as §2
[18] = Drug metabolism in C57Bl/6 mouse assessed as dehydrogenation metabolite formation at 20 mg/kg/day, ip qd for 7 days measured at 24 hrs post last dose by UHPLC/MS analysis; assay type: ADME, organism-based; details: in vivo; procedure, shortened: as §3
[19] = Myelotoxicity in 6 hrs post fertilized transgenic mpx:GFP zebrafish embryo assessed as reduction in neutrophil occurrence up to 40 uM measured at 72 hrs hrs post fertilization by fluorescence assay; set-up: species or system Danio rerio
Procedure, shortened: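 Tg(mpx:GFP) zebrafish embryos with GFP-labelled neutrophils were treated with compound. At 72 hpf, neutrophil fluorescence of the whole embryo and neutrophil occurrence were assessed.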

[20] = Toxicity in Balb/c mouse infected with Ebolavirus Mayinga assessed as weight loss at 1 to 10 mg/kg, ip administered 2 hrs prior to viral infection daily for 6 days and measured for 14 days; assay type: organism-based; details: in vivo, 336 h
Cytochrome P450 3A4 [21] = biological target: T1, Cytochrome P450 3A4; assay: Inhibition of CYP3A4 (unknown origin) using 7-benzyloxy-4-trifluoromethylcoumarin as substrate; assay type: ADME; procedure, shortened: as §5

Cl.Cl.Cl.Cl.c1cc(NCCN2CCOCC2)c2ccc3c(ccc4c(NCCN5CCOCC5)ccnc43)c2n1
Activity [1]: Non-Toxic
concentration [2]: 460 to 1030 nM
concentration [3]: 460 to 650 nM

Cl.Cl.Cl.Cl.c1cc(NCCCCN2CCOCC2)c2ccc3c(ccc4c(NCCN5CCOCC5)ccnc43)c2n1
half-life [4]: 62.1 min
microsomal CLint [5]: 32.9 µL/min/mg
half-life [6]: 42.1 min
Activity [7]: inactive
Drug metabolism [8]: Metabolite_Notdetected
Activity (HeLa): Active
microsomal CLint [9]: 22.3 µL/min/mg
Papp A→B [10]: 39.3 to 67.2 ×10⁻⁶ cm/s
Activity (Zaire ebolavirus [11]): 100%
Papp B→A [12]: 43.2 to 67.3 ×10⁻⁶ cm/s
Drug metabolism [13]: Metabolite_Notdetected
IC50 (Cytochrome P450 2D6): > 10 µM
INH (Cytochrome P450 3A4 [14]): > 10 µM
INH (Cytochrome P450 2C19): > 10 µM
Activity [15]: inactive
remaining at 1 h [16]: 60%
Activity (Zaire ebolavirus [17]): Active
Drug metabolism [18]: Metabolite_Notdetected
Activity [19]: Non-Toxic
Activity [20]: Non-Toxic
INH (Cytochrome P450 3A4 [21]): > 10 µM

Reference: ChEMBL document CHEMBL4330057, “Second generation of diazachrysenes: Protection of Ebola virus infected mice and mechanism of action” (Eur J Med Chem, 2019)
